ChEMBL document CHEMBL1126879, “A new series of imidazolones: highly specific and potent nonpeptide AT1 angiotensin II receptor antagonists” (J Med Chem, 1993)

Columns and labels:
[1] = molecular target: T1, Type-1 angiotensin II receptor B (Rattus norvegicus, UniProt P29089); assay: Binding affinity for Angiotensin II receptor, type 1 measured by ability to displace [125I]- A II from its specific binding site in rat liver membrane; format: cell membranes
T1 sequence (P29089 whole entry): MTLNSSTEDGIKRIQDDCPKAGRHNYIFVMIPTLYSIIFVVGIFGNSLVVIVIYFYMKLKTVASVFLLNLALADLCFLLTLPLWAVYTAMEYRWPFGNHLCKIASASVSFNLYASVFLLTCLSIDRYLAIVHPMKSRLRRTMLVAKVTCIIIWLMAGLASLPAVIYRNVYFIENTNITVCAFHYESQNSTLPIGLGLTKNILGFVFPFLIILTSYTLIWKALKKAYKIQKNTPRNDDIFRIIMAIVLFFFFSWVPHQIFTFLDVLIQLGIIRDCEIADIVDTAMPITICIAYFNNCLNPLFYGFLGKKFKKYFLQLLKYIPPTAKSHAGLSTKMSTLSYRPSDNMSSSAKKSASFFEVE
Procedure, shortened: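 Purified plasma membranes from male Sprague-Dawley rat liver, isolated on a sucrose gradient, 20–30 μg protein per assay. Filtered, then gamma counted. Nonspecific binding with 1 μM unlabeled AII. Triplicates; IC50 and Hill coefficient from Hill plots.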

Oryctolagus cuniculus = species on record: Oryctolagus cuniculus; assay: Antagonistic activity through inhibition of A II induced contractions on rabbit aortic strips; format: functional; conditions: Aorta

| IC50 [1] [nM] | IC50 (Oryctolagus cuniculus) [nM] | SMILES |
| --- | --- | --- |
| 110 | 420 | CCCCC1=NC2(CCN(Cc3ccccc3)CC2)C(=O)N1Cc1ccc(-c2ccccc2C(=O)O)cc1 |
| 38 | 42 | CCCCC1=NC2(CCC2)C(=O)N1Cc1ccc(-c2ccccc2C(=O)O)cc1 |
| 60 | 240 | CCCCC1=NC2(Cc3ccccc3C2)C(=O)N1Cc1ccc(-c2ccccc2C(=O)O)cc1 |
| 800 | – | CCCCC1=NC2(CCN(C(=O)C(N)CC(=O)O)CC2)C(=O)N1Cc1ccc(-c2ccccc2C(=O)O)cc1 (stereo not given) |
| 2500 | 3900 | O=C(O)c1ccccc1-c1ccc(CN2C(=O)C3(CCCC3)N=C2Cc2ccccc2)cc1 |
| 18 | 130 | CCCCC1=NC2(CCN(C(C)=O)CC2)C(=O)N1Cc1ccc(-c2ccccc2C(=O)O)cc1 |
| 350 | 350 | CCCCC1=NC2(CCCCCCCCCC2)C(=O)N1Cc1ccc(-c2ccccc2C(=O)O)cc1 |
| 62 | 23 | CCCCC1=NC2(C(=O)N1Cc1ccc(-c3ccccc3C(=O)O)cc1)C1CC3CC(C1)CC2C3 (stereo not given) |
| 3000 | 5400 | CCCCC1=NC(c2ccccc2)(c2ccccc2)C(=O)N1Cc1ccc(-c2ccccc2C(=O)O)cc1 |
| 47 | 200 | CCCCC1=NC2(CCOCC2)C(=O)N1Cc1ccc(-c2ccccc2C(=O)O)cc1 |
| 1800 | > 10000 | CCCCC1=NC2(CCCC2)C(=O)N1Cc1ccc(-c2ccccc2C(=O)OC)cc1 |
| 80 | 52 | CCCCC1=NC2(CCCC2)C(=S)N1Cc1ccc(-c2ccccc2C(=O)O)cc1 |
| 440 | > 10000 | CCCCC1=NC2(CCCC2)C(=O)N1Cc1ccc(-c2ccccc2C#N)cc1 |
| 1.3 | 4 | CCCCC1=NC2(CCCC2)C(=O)N1Cc1ccc(-c2ccccc2-c2nnn[nH]2)cc1 [IRBESARTAN] |
| – | 25 | CCCCc1nc(Cl)c(CO)n1Cc1ccc(-c2ccccc2-c2nnn[nH]2)cc1 [LOSARTAN] |
| 2.4 | 2.3 | CNCC(=O)N[C@@H](CCCNC(=N)N)C(=O)N[C@H](C(=O)N[C@@H](Cc1ccc(O)cc1)C(=O)N[C@H](C(=O)N[C@@H](Cc1cnc[nH]1)C(=O)N1CCC[C@H]1C(=O)N[C@@H](C)C(=O)O)C(C)C)C(C)C [SARALASIN] |
